The source of these data is ChEMBL document CHEMBL1153398, “Synthesis, activity and molecular modeling of a new series of chromones as low molecular weight protein tyrosine phosphatase inhibitors” (Bioorg Med Chem, 2009).

Test [1] concerns the target T1, Low molecular weight phosphotyrosine protein phosphatase (Homo sapiens) (UniProt P24666).
T1 sequence (whole entry): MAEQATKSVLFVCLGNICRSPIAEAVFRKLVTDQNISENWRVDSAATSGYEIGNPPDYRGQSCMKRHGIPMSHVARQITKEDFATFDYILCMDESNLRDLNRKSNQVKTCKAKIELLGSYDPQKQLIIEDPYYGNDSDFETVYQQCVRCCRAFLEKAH
The experiment in a line: Inhibition of human cloned LMW-PTP isoform 1 expressed in Escherichia coli TB1 at 15 uM. The gist of the method: (§1)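 GST-fused human enzymes (LMW-PTP IF1 or IF2, or PTP-1B) expressed in E. coli TB1, affinity-purified, thrombin-cleaved (3 h, 37 °C) and gel-filtered. […] Reaction stopped with 1 M KOH; p-nitrophenol read at 400 nm. Initial rates in triplicate; IC50 fitted to Vi/V° = IC50/(IC50+[I]); single-concentration lines give % inhibition.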

Test [2] has as its target T1, Low molecular weight phosphotyrosine protein phosphatase (Homo sapiens). The experiment in a line: Inhibition of human cloned LMW-PTP isoform 2 expressed in Escherichia coli TB1 at 15 uM. The gist of the method: as §1
For test [3], the target named is T2, Tyrosine-protein phosphatase non-receptor type 1 (Homo sapiens) (UniProt P18031).
T2 sequence (whole entry): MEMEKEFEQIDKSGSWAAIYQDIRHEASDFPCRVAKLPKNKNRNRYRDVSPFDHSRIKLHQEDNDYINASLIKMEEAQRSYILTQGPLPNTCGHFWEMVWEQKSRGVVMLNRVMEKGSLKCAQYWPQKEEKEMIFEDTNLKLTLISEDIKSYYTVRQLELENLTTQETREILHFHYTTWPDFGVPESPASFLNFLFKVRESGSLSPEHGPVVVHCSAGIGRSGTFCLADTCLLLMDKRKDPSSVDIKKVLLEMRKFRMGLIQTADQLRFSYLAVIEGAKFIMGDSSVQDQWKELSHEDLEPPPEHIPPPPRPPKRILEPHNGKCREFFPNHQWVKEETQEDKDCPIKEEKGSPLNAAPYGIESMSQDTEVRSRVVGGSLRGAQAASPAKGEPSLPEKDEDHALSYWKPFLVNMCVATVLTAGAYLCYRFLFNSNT
The experiment in a line: Inhibition of human cloned PTP1B expressed in Escherichia coli TB1 at 15 uM. The gist of the method: as §1

In test [4] the target is T3, Low molecular weight phosphotyrosine protein phosphatase (Homo sapiens, UniProt P24666).
T3 sequence (P24666 whole entry): T1 sequence (whole entry)
The experiment in a line: Inhibition of human cloned LMW-PTP isoform 1 expressed in Escherichia coli TB1.

The target of test [5] is T3, Low molecular weight phosphotyrosine protein phosphatase. Description: Inhibition of human cloned LMW-PTP isoform 2 expressed in Escherichia coli TB1.
Test [6] deals with T4, Tyrosine-protein phosphatase non-receptor type 1 (Homo sapiens, UniProt P18031).
T4 sequence (P18031 whole entry): T2 sequence (whole entry)
The experiment in a line: Inhibition of human cloned PTP1B expressed in Escherichia coli TB1. The gist of the method:
as §1

The target of test [7] is T3, Low molecular weight phosphotyrosine protein phosphatase. The experiment in a line: Inhibition of human cloned LMW-PTP isoform 1 expressed in Escherichia coli TB1 by competitive inhibition assay.
Test [8] has the same target. The experiment in a line: Inhibition of human cloned LMW-PTP isoform 2 expressed in Escherichia coli TB1 by competitive inhibition assay.
For test [9], the target named is Insulin receptor (Homo sapiens) (UniProt P06213). Description: Activation of human insulin receptor beta expressed in human HepG2 cells assessed as stimulation of receptor phosphorylation at 10 uM after 90 mins by SDS-PAGE. The format is cell-based. The gist of the method: (§2)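 HepG2 cells grown in DMEM with 10% bovine calf serum, 37 °C, 5% CO2; subconfluent cells serum-starved 20 h. Inhibitor added to medium at 10 µM final, 90 min, 37 °C; 10 nM insulin, 0.5% DMSO and 10 µM orthovanadate as references. Lysis in SDS Laemmli buffer, SDS-PAGE, Western blot for phospho-IRβ, then stripped and reprobed for phospho-Akt, phosphotyrosine and actin. At least three separate experiments.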
Chain of Insulin receptor (Homo sapiens) (P06213 28-758 limits assumed): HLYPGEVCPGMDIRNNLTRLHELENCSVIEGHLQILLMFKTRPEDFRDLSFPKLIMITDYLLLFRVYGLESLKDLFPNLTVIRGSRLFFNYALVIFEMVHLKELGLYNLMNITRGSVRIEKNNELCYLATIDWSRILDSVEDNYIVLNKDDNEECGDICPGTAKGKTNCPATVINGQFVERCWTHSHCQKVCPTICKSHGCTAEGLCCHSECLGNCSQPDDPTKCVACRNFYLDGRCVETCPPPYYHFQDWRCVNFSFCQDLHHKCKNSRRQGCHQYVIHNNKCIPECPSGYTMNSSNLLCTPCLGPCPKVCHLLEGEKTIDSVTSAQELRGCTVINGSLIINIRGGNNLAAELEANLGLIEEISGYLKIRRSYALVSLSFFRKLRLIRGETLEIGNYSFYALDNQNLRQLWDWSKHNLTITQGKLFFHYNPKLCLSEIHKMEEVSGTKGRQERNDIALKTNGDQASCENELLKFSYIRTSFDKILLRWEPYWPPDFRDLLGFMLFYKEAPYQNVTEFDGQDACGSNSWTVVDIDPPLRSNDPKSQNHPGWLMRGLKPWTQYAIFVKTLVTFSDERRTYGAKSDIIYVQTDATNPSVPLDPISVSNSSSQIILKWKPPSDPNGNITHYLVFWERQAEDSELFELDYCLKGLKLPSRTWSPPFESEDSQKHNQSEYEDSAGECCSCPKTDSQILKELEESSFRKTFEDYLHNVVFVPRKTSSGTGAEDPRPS
Chain of Insulin receptor (Homo sapiens) (P06213 763-1382 limits assumed): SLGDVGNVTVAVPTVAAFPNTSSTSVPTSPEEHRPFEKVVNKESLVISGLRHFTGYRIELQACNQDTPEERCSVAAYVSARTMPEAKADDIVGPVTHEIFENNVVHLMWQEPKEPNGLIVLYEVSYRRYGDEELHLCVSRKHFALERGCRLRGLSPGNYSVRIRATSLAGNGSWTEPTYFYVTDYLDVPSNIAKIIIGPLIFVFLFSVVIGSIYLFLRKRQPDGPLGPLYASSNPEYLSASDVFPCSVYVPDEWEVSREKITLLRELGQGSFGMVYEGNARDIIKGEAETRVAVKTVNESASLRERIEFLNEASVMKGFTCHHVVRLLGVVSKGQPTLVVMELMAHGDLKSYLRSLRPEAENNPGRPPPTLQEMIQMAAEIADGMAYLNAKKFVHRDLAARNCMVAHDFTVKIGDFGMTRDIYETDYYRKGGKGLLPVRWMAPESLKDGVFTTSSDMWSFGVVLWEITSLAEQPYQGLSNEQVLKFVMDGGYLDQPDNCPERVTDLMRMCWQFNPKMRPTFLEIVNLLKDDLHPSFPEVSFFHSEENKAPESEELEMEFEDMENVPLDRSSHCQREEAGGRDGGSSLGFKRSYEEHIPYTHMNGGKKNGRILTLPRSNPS

For test [10] the target is unchanged. Description: Activation of human insulin receptor beta expressed in human HepG2 cells assessed as increase in tyrosine phosphorylation level at 10 uM after 90 mins by SDS-PAGE. It counts as cell-based. The gist of the method: as §2
The target of test [11] is T1, Low molecular weight phosphotyrosine protein phosphatase (Homo sapiens). Description: Inhibition of human cloned LMW-PTP isoform 1 expressed in Escherichia coli TB1 at 20 uM. The gist of the method: as §1
The target is the same in test [12]. Description: Inhibition of human cloned LMW-PTP isoform 2 expressed in Escherichia coli TB1 at 20 uM. The gist of the method:
as §1

The target of test [13] is T2, Tyrosine-protein phosphatase non-receptor type 1 (Homo sapiens). The experiment in a line: Inhibition of human cloned PTP1B expressed in Escherichia coli TB1 at 20 uM. The gist of the method:
as §1

The target in test [14] is T4, Tyrosine-protein phosphatase non-receptor type 1. Description: Inhibition of human recombinant PTP1B.
Test [15] concerns the target T3, Low molecular weight phosphotyrosine protein phosphatase. The experiment in a line: Inhibition of human cloned LMW-PTP isoform 1 expressed in Escherichia coli TB1 by mixed type inhibition assay.
Test [16] has the same target. Description: Inhibition of human cloned LMW-PTP isoform 2 expressed in Escherichia coli TB1 by mixed type inhibition assay.
The target in test [17] is Insulin receptor (Homo sapiens) (UniProt P06213). Description: Activation of human insulin receptor beta expressed in human HepG2 cells assessed as increase in Akt phosphorylation level at 10 uM after 90 mins by SDS-PAGE. It counts as cell-based. The gist of the method:
as §2

Test [18] deals with T4, Tyrosine-protein phosphatase non-receptor type 1. The experiment in a line: Inhibition of human cloned PTP1B expressed in Escherichia coli TB1 by mixed type inhibition assay.

Structures are written as SMILES. Calls of active or inactive are those of the source. No cut-off for these calls is given here.

Broadly, the inhibition is the relative decrease from the control value, in per cent. Low readings indicate a weak effect, high ones a strong effect. As to `O=c1c(Cc2ccc(-c3ccccc3)cc2)c(CCCc2ccc(O)cc2)oc2cc(O)ccc12`, the figures for the inhibition in [1], in test [2] and in test [3] were 10%, 10% and 0%, respectively.
As usually defined, the IC50 is the concentration that gives 50% inhibition. For `O=C(O)c1cccc(-c2ccc(Cc3c(-c4ccc(O)cc4)oc4cc(O)ccc4c3=O)cc2)c1`, the IC50 in [4] is 11.4 µM; in [5], 26.8 µM; in test [6], 6.2 µM.
For orientation: Ki means the dissociation constant of the complex between target and ligand, obtained from inhibition or displacement. Higher therefore signals weaker binding. For the compound `O=c1c(Cc2ccc(-c3ccccc3)cc2)c(-c2ccc(O)cc2)oc2cc(O)c(O)cc12`, the values for the IC50 in test [4], in test [5] and in [6] were 1.1 µM, 3 µM and 2 µM, respectively. For the same compound, the inhibitory constant (Ki) in test [7] was 0.27 µM; in test [8], 0.34 µM. Besides, the outcome in test [9] and in test [10] was Active.
Take `Oc1ccc(-c2ccccc2)c(O)c1`: the inhibition stood at 0% in test [11], 0% in test [12] and 10% in test [13].
In the case of `O=C(c1ccc(O)cc1)c1oc2ccccc2c1-c1ccc(-c2ccc(O)cc2)cc1`, the IC50 in [14] was found to be 1.08 µM.
As to `O=C(O)c1ccc(-c2cccc(Cc3c(-c4ccc(O)cc4)oc4cc(O)ccc4c3=O)c2)cc1O`, the inhibition in [11] worked out at 5%; in test [12] it was 10%; in test [13], 50%.
With `O=c1c(Cc2ccc(-c3ccc(O)c(O)c3)cc2)c(-c2ccc(O)cc2)oc2cc(O)ccc12`, the IC50 was determined as 7.4 µM in test [4], 12.4 µM in test [5] and 7.7 µM in test [6]. The Ki in test [15] was 2.23 µM; in test [16], 2.68 µM. For the same compound, the result in [9], in [17] and in [10] was Active.
Take `O=c1c(Cc2ccc(-c3ccccc3)cc2)c(-c2ccc(O)cc2)oc2cc(O)ccc12`: the IC50 in test [4] is 5.7 µM; in test [5] it was 13.9 µM. Besides, the inhibition in test [3] is 4%. The Ki turned out to be 2.5 µM in test [15], 7.8 µM in [16] and 29.1 µM in [18].
With `O=c1c(Cc2ccc(-c3ccccc3)cc2)c(Cc2ccc(O)cc2)oc2cc(O)ccc12`, the IC50 in [4] worked out at 5.3 µM; in test [5], 17.5 µM. In test [3], this compound yielded an inhibition of 10%.
Consider `O=c1cc(-c2ccc(O)cc2)oc2cc(O)c(O)cc12`, for which the values for the inhibition in test [11], in test [12] and in test [13] were 25%, 10% and 10%, respectively.
With `O=c1c(Cc2ccc(-c3ccc(O)cc3)cc2)c(-c2ccc(O)cc2)oc2cc(O)ccc12`, in [6], half-maximal inhibition (IC50) required 17 µM.
Take `O=c1c(Cc2ccc(-c3ccccc3)cc2)c(Cc2ccc(O)cc2)oc2ccc(O)cc12`: the IC50 in [4] is 8.6 µM; in [5], 17.2 µM. For the same compound, the inhibition in test [3] turned out to be 20%.
Turning to `O=C(O)c1ccc(-c2ccc(Cc3c(-c4ccc(O)cc4)oc4cc(O)ccc4c3=O)cc2)cc1O`, the IC50 came out at 1.3 µM in test [4], 2.2 µM in test [5] and 1 µM in test [6]. The outcome in [9], in [17] and in test [10] was Active.
With `O=C(O)c1ccc(-c2ccc(Cc3c(-c4ccc(O)cc4)oc4ccccc4c3=O)cc2)cc1O`, the IC50 in test [4] was determined as 0.7 µM; in [5] it was 5.7 µM; in test [6], 0.9 µM.
Regarding `O=c1cc(Cc2ccc(O)cc2)oc2cc(O)ccc12`, the inhibition in [1] was determined as 10%; in [2], 10%; in [3], 0%.
In the case of `Oc1ccc(-c2ccccc2)cc1O`, the inhibition in [11] worked out at 0%; in [12] it was 0%; in [13], 20%.
As to `O=C(O)c1ccc(-c2ccccc2)cc1O`, the inhibition in [11] came out at 0%; in [12], 0%; in [13] it was 5%.
Turning to `O=c1c(Cc2cccc(-c3ccc(O)c(O)c3)c2)c(-c2ccc(O)cc2)oc2cc(O)ccc12`, the inhibition in test [11] was found to be 60%; in [12], 25%; in test [13], 50%.
On to `O=c1c(Cc2ccc(-c3ccccc3)cc2)c(CCc2ccc(O)cc2)oc2cc(O)ccc12`, for which the IC50 in test [4] is 6.5 µM; in test [5], 17.3 µM. For the same compound, the inhibition in [3] turned out to be 20%.
With `O=c1c(Cc2ccccc2)c(Cc2ccc(O)cc2)oc2cc(O)ccc12`, the inhibition in test [1] worked out at 10%; in test [2], 10%; in [3], 0%.
As to `O=c1c(Cc2ccc(-c3ccc(O)c(O)c3)cc2)c(-c2ccc(O)cc2)oc2ccccc12`, the IC50 in test [4] was found to be 14.3 µM; in test [5], 12.6 µM; in test [6], 5 µM.
